Experimental data taken from ChEMBL document CHEMBL4041479, “Piperlongumine (piplartine) and analogues: Antiproliferative microtubule-destabilising agents” (Eur J Med Chem, 2017).
Activity calls are given as the source filed them. The calls are words filed in the database; no cut-off is given here.

Tests used:
MCF7 [1] = test: Induction of reactive oxygen species generation in human MCF7 cells assessed as decrease in cell viability at 10 uM in presence of N-acetyl cysteine after 48 hrs by alamarBlue assay; assay type: functional, cell-based
How it was run: (§1)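 MCF-7 cells were seeded at 2.5×10^4 cells/mL and left to adhere. They were pre-treated 1 h with N-acetyl cysteine (1 mM) or Trolox (100 μM), then exposed to test agents for 48 h. Viability was measured by alamarBlue fluorescence as % of ethanol vehicle control. Mean of three independent experiments.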

MCF7 [2] = test: Induction of reactive oxygen species generation in human MCF7 cells assessed as decrease in cell viability at 1 to 10 uM in presence of N-acetyl cysteine after 48 hrs by alamarBlue assay; assay type: functional, cell-based
How it was run: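 MCF-7 cells seeded at 2.5×10^4 cells/mL, left overnight to adhere. After 23 h, pre-treated 1 hr with NAC (1 mM; 100 mM stock in sterile water), then compound for 48 h at 37 °C in 5% CO₂. alamarBlue added 5 h before endpoint, fluorescence ex 544/em 590 nm, blank subtracted. Viability as % of ethanol vehicle control, mean of three independent experiments.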

MCF7 [3] = test: Induction of reactive oxygen species generation in human MCF7 cells assessed as decrease in cell viability at 100 nM in presence of N-acetyl cysteine after 48 hrs by alamarBlue assay; assay type: functional, cell-based; how it was run: as §1
Homo sapiens [4] = species on record: Homo sapiens; test: Disruption of microtubule network in human MCF7 cells at 100 nM after 16 hrs by immunofluorescence analysis; assay type: cell-based
How it was run: (§2)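 MCF-7 cells were seeded at 1×10^5 cells/mL on chamber slides and treated for 16 h (vehicle 1% ethanol). Cells were fixed 20 min in 4% paraformaldehyde, permeabilised in 0.5% Triton X-100 and blocked in 5% BSA/PBST. Staining used anti-α-tubulin–FITC (DM1A) for 2 h at rt, then Alexa Fluor 488 for 1 h, with DAPI counterstain. Imaging was by confocal microscopy; three independent experiments.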

Homo sapiens [5] = species on record: Homo sapiens; test: Binding affinity to colchicine-binding site of beta tubulin in human HT-29 cells assessed as inhibition of formation of protein-N,N'-Ethylene-bis(iodoacetamide) adduct at 10 uM after 2 hrs by Western blot method; assay type: cell-based
How it was run: (§3)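 MCF-7 or HT-29 cells were exposed to test agent or ethanol vehicle (0.1% v/v) for 2 h, with MCF-7 seeded at 1×10^6 cells/well overnight beforehand. Selected samples then received N,N'-ethylene-bis(iodoacetamide) for a further 1.5 h. Cells were washed in cold PBS, lysed in Laemmli buffer and run on SDS-PAGE. Three independent experiments.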

Homo sapiens [6] = species on record: Homo sapiens; test: Binding affinity to colchicine-binding site of beta tubulin in human MCF7 cells assessed as inhibition of formation of protein-N,N'-Ethylene-bis(iodoacetamide) adduct at 10 uM after 2 hrs by Western blot method; assay type: cell-based; how it was run: as §3
MCF7 [7] = test: Induction of reactive oxygen species generation in human MCF7 cells assessed as decrease in cell viability at 0.1 to 10 uM in presence of N-acetyl cysteine after 48 hrs by alamarBlue assay; assay type: functional, cell-based; how it was run: as §1
Homo sapiens [8] = species on record: Homo sapiens; test: Disruption of microtubule network in human MCF7 cells at 20 uM after 16 hrs by immunofluorescence analysis; assay type: cell-based; how it was run: as §2
MCF7 [9] = test: Cell cycle arrest in human MCF7 cells assessed as G2/M phase accumulation at 5 uM after 48 hrs by propidium iodide staining based flow cytometry; assay type: functional
How it was run: (§4)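 MCF-7 cells were seeded at 1×10^5 cells/mL and treated after 24 h with 5, 10 or 20 μM or 0.1% ethanol for 24 or 48 h. Cells were pooled, fixed in ice-cold 70% ethanol at −20 °C for 24 h, then stained with RNase A and propidium iodide for 30 min at 37 °C in the dark. Flow cytometry used FL-2, ≥10,000 gated cells, and sub-G1/G0G1/G2/M were scored by DNA content. Mean ± SEM of three; one-way ANOVA with Dunnett's test.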

MCF7 [10] = test: Induction of reactive oxygen species generation in human MCF7 cells assessed as decrease in cell viability at 1 to 20 uM in presence of N-acetyl cysteine after 48 hrs by alamarBlue assay; assay type: functional, cell-based; how it was run: as §1
MCF7 [11] = test: Cell cycle arrest in human MCF7 cells assessed as G0/G1 phase accumulation at 10 uM after 48 hrs by propidium iodide staining based flow cytometry; assay type: functional; how it was run: as §4
Jurkat [12] = test: Antiproliferative activity in human Jurkat cells assessed as cell viability after 48 hrs by alamarBlue assay; assay type: functional, cell-based
How it was run: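 Cells were seeded at 2.5×10^4 cells/mL and treated after 24 h with vehicle (0.1% v/v ethanol) or a dose range (0.1–20 μM) for 48 h at 37 °C in 5% CO2. AlamarBlue was added 5 h before the end and read as fluorescence (ex 544/em 590 nm). Media-only blanks were subtracted, and viability is given as % of vehicle. Sextuplicate wells, three independent experiments.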

Homo sapiens [13] = species on record: Homo sapiens; test: Induction of microtubule depolymerization in human MCF7 cells at 10 uM after 16 hrs by immunofluorescence analysis; assay type: cell-based; how it was run: as §2
Homo sapiens [14] = species on record: Homo sapiens; test: Induction of tubulin depolymerization in human Jurkat cells at 5 to 20 uM after 4 hrs by Western blot method; assay type: cell-based
How it was run: (§5)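 MCF-7 (1×10^6/well) or Jurkat cells were treated for 4 h with 1–20 μM or 0.1% ethanol. Cells were lysed in microtubule-preserving buffer (0.1 M PIPES pH 6.9, 2 M glycerol, 5 mM MgCl2, 2 mM EGTA, 0.5% Triton X-100, 4 μM paclitaxel) and centrifuged at 20,000g for 45 min. Soluble (supernatant) and polymer (pellet) fractions, 30 μg protein each, were immunoblotted for α-tubulin with a GAPDH loading control. Three experiments.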

Homo sapiens [15] = species on record: Homo sapiens; test: Binding affinity to colchicine-binding site of beta tubulin in human HT-29 cells assessed as inhibition of formation of protein-N,N'-Ethylene-bis(iodoacetamide) adduct at 40 uM after 2 hrs by Western blot method; assay type: cell-based; how it was run: as §3
MCF7 [16] = test: Cell cycle arrest in human MCF7 cells assessed as G2/M phase accumulation at 5 uM after 24 hrs by propidium iodide staining based flow cytometry; assay type: functional; how it was run: as §4
MCF7 [17] = test: Cell cycle arrest in human MCF7 cells assessed as G2/M phase accumulation at 10 uM after 48 hrs by propidium iodide staining based flow cytometry; assay type: functional; how it was run: as §4
MCF7 [18] = test: Induction of apoptosis in human MCF7 cells assessed as downregulation of Bcl2 expression at 10 uM after 48 hrs by Western blot method; assay type: functional, cell-based
How it was run: (§6)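 MCF-7 cells were seeded at 5×10^5 cells/flask and exposed to 10 μM, vehicle (0.1% ethanol) or no treatment for 48 or 72 h. Cells were lysed in RIPA buffer with protease/phosphatase inhibitors, and equal protein (by BCA) was run on 12% SDS-PAGE. Blots were probed overnight at 4 °C for Bcl-2 (1:500) or Mcl-1 (1:1000), with GAPDH as loading control and ECL detection. Three independent experiments.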

Homo sapiens [19] = species on record: Homo sapiens; test: Effect on tubulin polymerization in human Jurkat cells at 1; assay type: cell-based; how it was run: as §5
Homo sapiens [20] = species on record: Homo sapiens; test: Binding affinity to colchicine-binding site of beta tubulin in human MCF7 cells assessed as inhibition of formation of protein-N,N'-Ethylene-bis(iodoacetamide) adduct at 40 uM after 2 hrs by Western blot method; assay type: cell-based; how it was run: as §3
Homo sapiens [21] = species on record: Homo sapiens; test: Induction of tubulin depolymerization in human MCF7 cells at 5 to 20 uM after 4 hrs by Western blot method; assay type: cell-based; how it was run: as §5
Bos taurus = species on record: Bos taurus; test: Induction of bovine tubulin depolymerization at 25 uM measured every 30 secs for 60 mins by spectrophotometry
How it was run: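 Purified tubulin plus GTP was incubated at 37 °C with test agent or 1% ethanol vehicle. Assembly was followed as absorbance (light scattering) at 340 nm every 30 s for 60 min. Mean of three experiments run in duplicate.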

MCF7 [22] = test: Induction of reactive oxygen species generation in human MCF7 cells assessed as decrease in cell viability at 1 to 20 uM in presence of trolox after 48 hrs by alamarBlue assay; assay type: functional, cell-based; how it was run: as §1
MCF7 [23] = test: Cell cycle arrest in human MCF7 cells assessed as G0/G1 phase accumulation at 20 uM after 24 hrs by propidium iodide staining based flow cytometry; assay type: functional; how it was run: as §4
Homo sapiens [24] = species on record: Homo sapiens; test: Effect on tubulin polymerization in human MCF7 cells at 1; assay type: cell-based; how it was run: as §5
MCF7 [25] = test: Cell cycle arrest in human MCF7 cells assessed as G2/M phase accumulation at 10 uM after 24 hrs by propidium iodide staining based flow cytometry; assay type: functional; how it was run: as §4
Jurkat [26] = test: Cytotoxicity against human Jurkat cells after 24 hrs by MTT assay; assay type: functional, cell-based
MCF7 [27] = test: Antiproliferative activity in human MCF7 cells assessed as cell viability after 48 hrs by alamarBlue assay; assay type: functional, cell-based; conditions: MCF7, 48 h
How it was run: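 Cells were seeded at 2.5×10^4 cells/mL and treated after 24 h with vehicle (0.1% v/v ethanol) or a dose range (0.1–20 μM) for 48 h at 37 °C in 5% CO2. Media-only blanks were subtracted, and viability is given as % of vehicle. Sextuplicate wells, three independent experiments.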

MCF7 [28] = test: Cytotoxicity against human MCF7 cells after 24 hrs by MTT assay; assay type: functional, cell-based; conditions: MCF7, 24 h
MCF7 [29] = test: Induction of apoptosis in human MCF7 cells assessed as downregulation of Mcl-1 expression at 10 uM after 72 hrs by Western blot method; assay type: functional, cell-based; how it was run: as §6
MCF7 [30] = test: Cell cycle arrest in human MCF7 cells assessed as G0/G1 phase accumulation at 10 uM after 24 hrs by propidium iodide staining based flow cytometry; assay type: functional; how it was run: as §4
MCF7 [31] = test: Cell cycle arrest in human MCF7 cells assessed as sub G0/G1 phase accumulation at 20 uM after 48 hrs by propidium iodide staining based flow cytometry; assay type: functional; how it was run: as §4
MCF7 [32] = test: Cell cycle arrest in human MCF7 cells assessed as sub G0/G1 phase accumulation at 10 uM after 48 hrs by propidium iodide staining based flow cytometry; assay type: functional; how it was run: as §4
MCF7 [33] = test: Cell cycle arrest in human MCF7 cells assessed as G0/G1 phase accumulation at 20 uM after 48 hrs by propidium iodide staining based flow cytometry; assay type: functional; how it was run: as §4
MCF-10A = test: Cytotoxicity in human MCF10A cells at 10 uM after 24 to 48 hrs by alamarBlue assay; assay type: cell-based
How it was run: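 MCF-10a cells were grown in DMEM/F12 with 5% horse serum, EGF, hydrocortisone, cholera toxin and insulin. They were treated at 1, 5, 10 or 20 μM for 48 h. Read-out was alamarBlue fluorescence, blank-subtracted and expressed as % of ethanol vehicle control. Mean of three independent experiments; unpaired two-tailed t-test.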

MCF7 [34] = test: Cell cycle arrest in human MCF7 cells assessed as G2/M phase accumulation at 20 uM after 24 hrs by propidium iodide staining based flow cytometry
MCF7 [35] = test: Cell cycle arrest in human MCF7 cells assessed as G2/M phase accumulation at 20 uM after 48 hrs by propidium iodide staining based flow cytometry

SMILES: COc1cc(C(=O)/C=C/c2ccc(N(C)C)cc2)cc(OC)c1OC
- Activity (MCF7 [1]): inactive

SMILES: COc1cc2c(c(OC)c1OC)-c1ccc(OC)c(=O)cc1[C@@H](NC(C)=O)CC2
- Activity (MCF7 [2]): inactive

SMILES: COc1ccc(/C=C(\C)C(=O)c2cc(OC)c(OC)c(OC)c2)cc1O
- Activity (MCF7 [1]): inactive

SMILES: COc1ccc(/C=C\c2cc(OC)c(OC)c(OC)c2)cc1O
- Activity (MCF7 [3]): inactive
- Activity (Homo sapiens [4]): Active
- inhibition (Homo sapiens [5]): Active
- inhibition (Homo sapiens [6]): Active
- Activity (MCF7 [7]): inactive

SMILES: COc1ccc(OC)c(C(=O)/C(C)=C/c2ccc(N(C)C)cc2)c1
- Activity (MCF7 [1]): inactive

SMILES: COc1cc(/C=C/C(=O)N2CCC=CC2=O)cc(OC)c1OC [PIPLARTINE]
- Activity (Homo sapiens [8]): Active
- Activity (MCF7 [9]): 6%
- Activity (MCF7 [10]): inactive
- Activity (MCF7 [11]): 21%
- IC50 (Jurkat [12]): 1.4 µM
- Activity (Homo sapiens [13]): Active
- Activity (Homo sapiens [14]): Active
- inhibition (Homo sapiens [15]): inactive
- Activity (MCF7 [16]): 13%
- Activity (MCF7 [17]): 15%
- Activity (MCF7 [18]): Active
- Activity (Homo sapiens [19]): inactive
- inhibition (Homo sapiens [20]): inactive
- Activity (Homo sapiens [21]): Active
- Activity (Bos taurus): Active
- Activity (MCF7 [22]): Active
- Activity (MCF7 [23]): 15%
- Activity (Homo sapiens [24]): inactive
- Activity (MCF7 [25]): 16%
- IC50 (Jurkat [26]): 5 µM
- IC50 (MCF7 [27]): 1.2 µM
- IC50 (MCF7 [28]): 8 µM
- Activity (MCF7 [29]): Active
- Activity (MCF7 [30]): 16%
- Activity (MCF7 [31]): 4.9%
- Activity (MCF7 [32]): 4.3%
- Activity (MCF7 [33]): 19%
- Activity (MCF-10A): 90%
- Activity (MCF7 [34]): 12%
- Activity (MCF7 [35]): 10%
